Screening results deposited in PubChem BioAssay by The Scripps Research Institute Molecular Screening Center.
Shown are actives, neighbours in structure and some others; about 3.5% of the full set was active somewhere.
mABHD4 FP: inhibitors of mouse ABHD4; 0.54% of 370,000 active; inhibition, % at 8.92 µM; purified mABHD4, FP-Rh probe fluorescence polarization;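 active = inhibition exceeding the mean over every tested compound plus 3 SD, cut at about 30% in these data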;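 note: 0% = plate median of compound wells and 100% = S159A mutant with DMSO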
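Assay system: mouse ABHD4 enzyme, wild type / Also added: fluorescent activity-based probe FP-Rh / Doses: single nominal dose of 8.92 µM, 0.89% DMSO final / Timing: 45 min compound pre-incubation plus 60 min probe step, 25 °C / Signal: FP readout, ex 525 nm / em 598 nm / Control set: S159A mutant/DMSO as 100%, compound-well median as 0%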
PRMT1 FP inh: PRMT1 (human) inhibition, primary screen. recombinant PRMT1, activity-based probe fluorescence polarization. inhibition, % at 2.79 µM. 1.3% of 370,000 active. AID 652257;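 active = inhibition above about 21% made by adding two undisclosed values, limit read from the data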
TCR-CD3 inh: inhibitors of human TCR-CD3 interaction | 0.37% of 360,000 active | TAMRA-labeled TCR probe fluorescence, biochemical | inhibition, % at 9.4 µM; in the data active = inhibition above about 19%;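 note: recombinant mutant TCR 2C K166C tagged with TAMRA read by polarization; 0% = receptor in buffer alone and 100% = receptor with positive control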
rCAG binder: molecules binding r(CAG) RNA repeats; r(CAG) RNA repeat, TO-PRO-1 dye displacement fluorescence; inhibition, % at 3 µM; 1.3% of 370,000 active;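 active = inhibition above the plate cutoff, the mean of all test compounds on that plate plus 3 SD, cut at about 35% in these data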;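 note: 0% = DMSO alone and 100% = 100 µM mitoxantrone as full dye displacement; higher means more dye released from RNA so lower well fluorescence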
HTRA1 inh: inhibitors of human serine peptidase HTRA1; 0.5% of 340,000 active; recombinant HTRA1, FP-rhodamine activity-based probe, fluorescence polarization; Q92743; inhibition, % at 5.96 µM; in the data active = inhibition above about 36%;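 note: 0% = enzyme with DMSO and 100% = wells lacking enzyme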
Target sequence (Q92743 whole entry, looked up): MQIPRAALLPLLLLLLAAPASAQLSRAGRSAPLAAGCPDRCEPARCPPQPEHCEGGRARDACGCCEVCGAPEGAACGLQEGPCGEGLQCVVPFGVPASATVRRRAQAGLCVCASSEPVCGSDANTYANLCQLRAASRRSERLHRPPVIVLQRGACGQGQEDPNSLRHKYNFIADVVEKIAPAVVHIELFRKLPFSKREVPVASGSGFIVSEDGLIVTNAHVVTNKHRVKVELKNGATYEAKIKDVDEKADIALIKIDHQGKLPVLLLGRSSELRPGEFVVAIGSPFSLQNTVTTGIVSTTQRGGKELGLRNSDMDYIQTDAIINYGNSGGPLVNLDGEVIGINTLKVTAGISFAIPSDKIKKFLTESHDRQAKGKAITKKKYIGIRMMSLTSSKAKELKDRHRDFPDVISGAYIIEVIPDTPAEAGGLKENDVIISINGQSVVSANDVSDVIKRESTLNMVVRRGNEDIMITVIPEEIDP
SIAE inh: inhibitors of human sialic acid acetylesterase SIAE; AID 1053197; SIAE FP-Rh probe binding, fluorescence polarization; 0.69% of 370,000 active; inhibition, % at 9.66 µM; Q9HAT2;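 active = inhibition above a cutoff: mean of compounds within the control limits plus 3 SD of those, cut at about 17% in these data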;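 note: 0% = plate median of compound wells and 100% = probe without SIAE protein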
PRMT1 confirm: confirmation of human PRMT1 inhibitors; shares compounds with PRMT1 FP inh; recombinant His-PRMT1, activity-based probe fluorescence polarization; inhibition, % at 2.79 µM; 42% of 3,300 active; AID 687036;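 active = mean inhibition across replicates above the hit cutoff derived for the earlier primary screen, cut at about 22% in these data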
* marks the source's active call; other numbers are inactive results; . = not tested or not shown.

SMILES | mABHD4 FP | PRMT1 FP inh | TCR-CD3 inh | rCAG binder | HTRA1 inh | SIAE inh | PRMT1 confirm
Cc1cc(/C=C2\Sc3ccccc3N2C)cc(C)[n+]1CC1CCCO1 (stereo not drawn) | -7 | 100* | -6 | 9 | . | -1 | -1
CCOC(=O)CNC(=O)CSc1ncnc2c1nnn2-c1ccc(F)cc1 | -13 | 6 | -10 | 6 | 6 | -2 | .
CCOC(=O)CC(=O)CSc1ncnc2c1nnn2-c1ccccc1 | 13 | 64* | -9 | 15 | -2 | 1 | 92*
CC1(C)c2ccccc2N2CC(=O)N(CC(N)=O)C21C (stereo not drawn) | -184 | 56* | -45 | -52 | -221 | -254 | 14
CC1(C)CC(=O)C2=C(C1)Nc1ccccc1NC2c1ccccc1F (stereo not drawn) | -4 | 5 | 2 | -13 | 3 | 12 | .
CC(=O)Nc1ccc(N=Cc2c(O)c(C(=O)Nc3ccccc3)cc3ccccc23)cc1 | -6 | 6 | 2 | 13 | . | 7 | .
COc1ccc(C=O)cc1-c1cc(C(C)=O)c2n(c1=O)CCC2 | -1 | -3 | . | 7 | . | 8 | .
Cc1ccc(-n2c(SCC(=O)Nc3cccc4ccccc34)nnc2-c2cnccn2)cc1 | 1 | -3 | . | 3 | . | 10 | .
CC(=O)N(c1cccc(C)c1)C1SC(=O)N(c2ccccc2)C1=O (stereo not drawn) | -2 | 32* | -1 | -4 | -1 | -8 | 23*
Cc1ccc(-c2nc3ccccn3c2Nc2ccccc2)o1 | 14 | 49* | -5 | -1 | 3 | 7 | 0
COC(=O)C[C@@H]1CC[C@H]2[C@@H](COc3ccc(NC(=O)Nc4ccc(C)cc4)cc3C(=O)N2C)O1 | -3 | 0 | . | 1 | . | 1 | .
CCOC(=S)SCC(=O)Nc1ncc(C)s1 | 9 | 59* | -5 | 1 | 3 | 1 | 46*
Cn1nnnc1Sc1ncnc2scc(-c3ccccc3C(F)(F)F)c12 | -3 | 39* | 3 | -1 | -16 | -2 | 14
COC(=O)c1c(NC(=O)CN2CCC3(O)CCCCC3C2c2ccc(OC)cc2OC)sc(C)c1C (stereo not drawn) | -6 | 30* | -8 | 26 | -35 | -9 | 13
COc1ccc(OC)c(-n2c(=S)[nH]c3c(sc(=S)n3-c3ccccc3)c2=O)c1 | -2 | 65* | 1 | 5 | -8 | -2 | 9
COc1cccc(N2CCN(CC(=O)N(C)Cc3ccccc3Cl)CC2)c1 | 6 | -1 | . | -1 | . | 4 | .
O=C(NCC1CCN(C(=O)C(=O)c2cc3ccccc3o2)CC1)c1ccc2c(c1)OCCCO2 | 6 | 2 | 0 | 2 | . | 0 | .
CC(=O)c1cccc(NC(=O)/C(=C/c2ccco2)NC(=O)c2ccco2)c1 | -5 | 46* | 1 | 24 | 0 | -4 | 27*
CC(C)n1ncc2c(C(=O)Nc3ccccc3SCC(N)=O)cc(C3CC3)nc21 | -6 | 80* | -2 | 0 | -19 | -4 | -3
COc1ccccc1C(=O)n1ccc2ccc(-c3ccc4ccn(Cc5ccc(C#N)cc5)c4c3)cc21 | -6 | -2 | . | 16 | . | -3 | .
O=C(CN1CC[n+]2c(-c3ccccc3)csc21)c1ccc(Br)cc1 | 6 | 49* | 13 | 7 | . | 8 | 55*
COC(=O)[C@]1(CNC(C)=O)CC(=O)N(C)[C@@H]1c1ccccc1 | 4 | 2 | . | 4 | . | -2 | .
CC(C)(C)c1ccc(S(=O)(=O)N2CCCC(C(=O)NCc3ccco3)C2)cc1 (stereo not drawn) | 2 | 0 | . | 2 | . | -2 | .
Cc1ccccc1CS(=O)(=O)c1nnc([C@H](Cc2ccccc2)NC(=O)OC(C)(C)C)o1 | 10 | 38* | 2 | 0 | -4 | 2 | 26*
Cc1nn(-c2ccc(Cl)cc2)c(=O)c2ccccc12 | 0 | 1 | -6 | -4 | 6 | -3 | .
SMILES | mABHD4 FP | PRMT1 FP inh | TCR-CD3 inh | rCAG binder | HTRA1 inh | SIAE inh | PRMT1 confirm
O=C(NC(=S)NC1CCSC1=O)c1ccccc1Cl (stereo not drawn) | -5 | 26* | -1 | 0 | 2 | 6 | 1
CCOc1ccc(N2CC(C(=O)Nc3ccc(S(=O)(=O)Nc4ncccn4)cc3)CC2=O)cc1 (stereo not drawn) | -6 | 1 | 7 | 9 | 0 | 2 | .
CN(CCO)c1cc(Sc2nc3ccccc3s2)c2nonc2c1[N+](=O)[O-] | 22 | 90* | -4 | 19 | 7 | 7 | 89*
Cc1ccccc1/C=N/n1c(-c2cc(-c3ccccc3)n[nH]2)n[nH]c1=S | 3 | 16 | -2 | 31 | -8 | 1 | .
Cc1cc(C)c2c(=O)n(CC(=O)Nc3ccc(Cl)cc3)sc2n1 | 11 | 91* | -5 | 1 | 2 | 9 | 84*
O=C(Cn1sc2ccccc2c1=O)Nc1ccc(Br)cc1 | 12 | 93* | -2 | 6 | -6 | 1 | 81*
O=C(CSc1nc2nc(-c3cccs3)cc(C(F)(F)F)c2c(=O)[nH]1)NCc1ccco1 | -6 | 30* | 2 | 26 | -10 | -12 | 13
COC(=O)[C@]12C[C@H](CC(=O)N3CCCC3)C(=O)N(Cc3ccc(Cl)cc3Cl)C1=C[C@H](C(C)C)O[C@@H]2C1CC1 | -3 | -3 | . | 0 | . | -7 | .
N#Cc1ccsc1NC(=O)CSc1nncs1 | 15 | 26* | 1 | 11 | 10 | 7 | 24*
COCCCNC(=O)CN1C(=O)C2CCCCN2C(=O)c2ccccc21 (stereo not drawn) | 3 | 0 | . | 0 | . | -3 | .
COc1cc(OC)cc(N2C(=O)CC(N3CCC(C(=O)N4CCCCC4)CC3)C2=O)c1 (stereo not drawn) | -16 | 78* | 1 | -3 | -4 | -4 | 2
CCC(CC)c1nnc(NC(=O)c2cc(C(=O)OC)cc([N+](=O)[O-])c2)s1 | -6 | 29* | -4 | 17 | 0 | -1 | 20
O=C(c1cc(-c2ccccc2Cl)on1)N1CCN(C(=O)c2ccco2)CC1 | -1 | -2 | 1 | -5 | 0 | 7 | .
CC(=O)c1c(C(C)=O)c(C)n(-c2cccc([N+](=O)[O-])c2)c1C | 11 | -2 | 2 | -2 | 1 | -2 | .
O=c1ccnc(SCn2nnc3ccccc3c2=O)[nH]1 | -6 | 44* | -6 | 1 | -1 | -1 | 0
O=C(/C=C/c1ccco1)NC(=S)Nc1cccc(C(=O)O)c1 | 25 | 34* | 5 | 24 | 11 | 9 | 30*
O=C1C=C(O)c2cccc3cccc1c23 | 15 | 48* | 1 | -2 | 14 | 6 | 9
O=c1c2sccc2nc(SCc2cc(=O)n3ccccc3n2)n1Cc1ccccn1 | -2 | 27* | -6 | -1 | . | -4 | 15
CCOC(=O)CNC(=O)CSc1nc(Cc2cccs2)nc2ccccc12 | 4 | 27* | -1 | 8 | -8 | -4 | 22*
COC(=O)[C@]12C[C@H](CC(=O)NCc3cccc(C(F)(F)F)c3)C(=O)N(Cc3cccc4ccccc34)C1=C[C@H](COCc1ccccc1)O[C@@H]2C | -12 | 0 | . | 7 | . | -8 | .
